The source made the active and inactive calls. The calls are words filed in the database; no cut-off is given here.
Legend:
[1] = biological target: Eukaryotic initiation factor 4A-I (Oryctolagus cuniculus) (UniProt P29562); assay: Inhibition of eIF4A1-mediated FF/HCV/Ren cap-dependent mRNA translation in rabbit reticulocyte lysate by reporter gene assay
Mus musculus [2] = assay: Hematotoxicity in C57Bl/6 mouse assessed as effect on CD4 T cells at 0.2 mg/kg, ip administered for 5 days measured 2 hrs post last dose by FACS analysis; assay type: organism-based, T-cell; parameters: dose 0.2 mg/kg, route intraperitoneal; details: in vivo
Mus musculus [3] = assay: Hematotoxicity in C57Bl/6 mouse assessed as effect on […] T cells at 0.2 mg/kg, ip administered for 5 days measured 2 hrs post last dose by FACS analysis; assay type: organism-based, T-cell; parameters: dose 0.2 mg/kg, route intraperitoneal; details: in vivo
Mus musculus [4] = assay: Hematotoxicity in C57Bl/6 mouse assessed as effect on Ly-6G myeloid cells at 0.2 mg/kg, ip administered for 5 days measured 2 hrs post last dose by FACS analysis; assay type: organism-based; parameters: dose 0.2 mg/kg, route intraperitoneal; details: in vivo
Mus musculus [5] = assay: Hematotoxicity in C57Bl/6 mouse assessed as effect on B220 pre-B/B cells at 0.2 mg/kg, ip administered for 5 days measured 2 hrs post last dose by FACS analysis; assay type: organism-based; parameters: dose 0.2 mg/kg, route intraperitoneal; details: in vivo
[6] = Metabolic stability in mouse liver microsomes assessed as compound remaining after 1 hr; assay type: ADME, Microsome; details: read-out: Stability
Summary of the method: (§1)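 Incubation with human or murine liver microsomes, read as percent compound remaining after 1 h.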

[7] = Metabolic stability in human liver microsomes assessed as compound remaining after 1 hr; assay type: ADME, Microsome; details: read-out: Stability; summary of the method: as §1
[8] = Metabolic stability in human plasma assessed as compound remaining after 3 hrs; assay type: ADME, cell-free; details: read-out: Stability
Summary of the method: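 Stability in human plasma measured as percent compound remaining after 3 h.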

[9] = Permeability of the compound by PAMPA assay at pH 7.4; assay type: ADME
[10] = Plasma protein binding in human after 4 hrs; assay type: ADME, cell-free; details: read-out: PPB (converted)
Summary of the method: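 Human plasma protein binding measured after 4 h exposure.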

[11] = Permeability of the compound by PAMPA assay at pH 6.2; assay type: ADME
[12] = Solubility of the compound at pH 7.4; assay type: physicochemical; details: buffer
Summary of the method: (§2)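 Solubility measured at pH 5.0, 6.2 and 7.4.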

[13] = Permeability of the compound by PAMPA assay at pH 5; assay type: ADME
[14] = Solubility of the compound at pH 6.2; assay type: physicochemical; details: buffer; summary of the method: as §2
[15] = Solubility of the compound at pH 5; assay type: physicochemical; details: buffer; summary of the method: as §2
lymphoma = assay: Potentiation of doxorubicin antitumor activity against mouse Eu-myc/myr-AKT lymphoma cells xenografted in C57Bl/6 mouse assessed as tumor-free survival at 0.2 mg/kg, ip administered daily for 5 days; assay type: functional, organism-based; parameters: dose 0.2 mg/kg
Summary of the method: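 C57Bl/6 mice, 6-8 weeks old, received 10^6 Eμ-myc/(myr)Akt lymphoma cells intravenously. Dosing began when tumours were palpable: test agent 0.2 mg/kg i.p. daily for 5 d in PEG 400/5.2% Tween 80, with doxorubicin 10 mg/kg given once on day 2. n=5 per group. Read-out was tumour-free survival (Kaplan-Meier).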

BJAB = assay: Cytotoxicity against human BJAB cells after 72 hrs by PI-staining based flow cytometric analysis; assay type: functional, cell-based
Summary of the method: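 BJAB cells exposed 72 h to a concentration series. Viability by propidium iodide staining and flow cytometry, plotted relative to vehicle (DMSO). Mean of three experiments.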

[16] = biological target: T1, Eukaryotic initiation factor 4A-I (Homo sapiens, UniProt P60842); assay: Inhibition of eIF4A1-mediated protein synthesis in human BJAB cells assessed as inhibition of [35S]Met incorporation after 72 hr by scintillation counting; assay type: cell-based
Summary of the method: (§3)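 BJAB lymphoma cells exposed to compound for 1 h or 72 h. Protein synthesis measured as 35S-Met incorporation, normalised to total protein content and expressed relative to DMSO vehicle. Duplicates.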

[17] = biological target: T1, Eukaryotic initiation factor 4A-I; assay: Inhibition of eIF4A1-mediated protein synthesis in human BJAB cells assessed as inhibition of [35S]Met incorporation after 1 hr by scintillation counting; assay type: cell-based; summary of the method: as §3
[18] = biological target: T1, Eukaryotic initiation factor 4A-I; assay: Inhibition of recombinant eIF4A1 assessed as depletion of eIF4A1/2 from eIF4F complex at 1 to 10 uM after 1 hr by Western blot analysis
Summary of the method: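 eIF4F complex isolated by m7GTP affinity purification. Eluates resolved on 10% SDS-PAGE, then Western blot for eIF4E and eIF4AI/II.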

[19] = biological target: T1, Eukaryotic initiation factor 4A-I; assay: Inhibition of recombinant eIF4A1 assessed as eIF4A1/[32P]mRNA complex formation at 1 to 10 uM after 10 mins by scintillation counting in presence of hippuristanol
[20] = biological target: T1, Eukaryotic initiation factor 4A-I; assay: Inhibition of recombinant eIF4A1 assessed as eIF4A1/[32P]mRNA complex formation after 10 mins by scintillation counting
Summary of the method: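 Binding of eIF4AI to radiolabelled RNA. Mean of three experiments with standard error of the mean.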

[21] = biological target: T1, Eukaryotic initiation factor 4A-I; assay: Inhibition of eIF4A1-mediated protein synthesis in human HeLA cells assessed as inhibition of [35S]Met incorporation by scintillation counting; assay type: cell-based
Summary of the method: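 HeLa cells treated with compound or DMSO vehicle. Protein synthesis measured as 35S-Met incorporation, normalised to total protein content and expressed relative to the DMSO control. Values are the average of duplicates with the error of the mean.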

T1 sequence (P60842 whole entry): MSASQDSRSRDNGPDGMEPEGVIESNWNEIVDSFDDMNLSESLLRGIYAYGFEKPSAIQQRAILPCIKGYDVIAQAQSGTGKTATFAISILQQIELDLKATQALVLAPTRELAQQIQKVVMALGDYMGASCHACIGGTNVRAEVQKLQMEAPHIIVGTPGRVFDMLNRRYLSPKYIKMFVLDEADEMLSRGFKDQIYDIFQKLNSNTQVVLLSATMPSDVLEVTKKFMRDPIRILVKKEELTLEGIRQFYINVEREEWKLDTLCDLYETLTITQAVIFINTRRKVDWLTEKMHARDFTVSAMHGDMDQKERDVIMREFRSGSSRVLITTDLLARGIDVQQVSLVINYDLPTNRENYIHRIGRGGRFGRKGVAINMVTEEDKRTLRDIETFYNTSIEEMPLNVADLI
Sequence of Eukaryotic initiation factor 4A-I (Oryctolagus cuniculus) (P29562 whole entry): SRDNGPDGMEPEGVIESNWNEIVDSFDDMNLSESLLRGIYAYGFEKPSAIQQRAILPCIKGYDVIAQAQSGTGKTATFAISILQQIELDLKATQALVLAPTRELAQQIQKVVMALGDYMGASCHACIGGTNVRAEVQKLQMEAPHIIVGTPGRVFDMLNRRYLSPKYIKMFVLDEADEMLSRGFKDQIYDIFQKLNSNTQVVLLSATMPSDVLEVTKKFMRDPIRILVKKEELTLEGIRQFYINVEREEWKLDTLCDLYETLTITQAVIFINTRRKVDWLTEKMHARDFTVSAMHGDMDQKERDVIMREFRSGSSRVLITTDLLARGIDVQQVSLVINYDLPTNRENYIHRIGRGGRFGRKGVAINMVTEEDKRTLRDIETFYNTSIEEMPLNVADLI

Q: For `CONC(=O)C1C(O)C2(O)c3c(OC)cc(OC)cc3OC2(c2ccc(OC)cc2)C1c1ccccc1` (racemic), which inhibition [1] is on record?
A: The inhibition was “Active”.

Q: With `CONC(=O)[C@H]1[C@@H](O)[C@@]2(O)c3c(OC)cc(OC)cc3O[C@@]2(c2ccc(OC)cc2)[C@@H]1c1ccccc1` as the molecule, how does the Activity (Mus musculus [2]) read?
A: Its Activity is “Non-toxic”.

Q: What about the Activity (Mus musculus [3]) of the same molecule?
A: Its Activity is “Non-toxic”.

Q: And the Activity (Mus musculus [4])?
A: Its Activity is “Non-toxic”.

Q: What about the Activity (Mus musculus [5]) of the same molecule?
A: The Activity was “Non-toxic”.

Q: And the remaining at 1 h [6]?
A: Its remaining at 1 h is > 95%.

Q: And the remaining at 1 h [7]?
A: The remaining at 1 h was > 95%.

Q: What about the remaining at 3 h [8] of the same molecule?
A: Its remaining at 3 h is 100%.

Q: What about the permeability [9] of the same molecule?
A: Its permeability is “permeable”.

Q: And the fraction unbound at 4 h [10]?
A: The fraction unbound at 4 h was 0.18.

Q: And the permeability [11]?
A: Its permeability is “permeable”.

Q: What about the solubility [12] of the same molecule?
A: The solubility was > 150 mg/mL.

Q: And the permeability [13]?
A: Its permeability is “permeable”.

Q: What about the solubility [14] of the same molecule?
A: Its solubility is > 150 mg/mL.

Q: And the solubility [15]?
A: The solubility was > 150 mg/mL.

Q: What about the Activity (lymphoma) of the same molecule?
A: The Activity was “Active”.

Q: What about the IC50 (BJAB) of the same molecule?
A: The IC50 was 1.5 nM.

Q: And the IC50 [16]?
A: The IC50 was 0.5 nM.

Q: And the IC50 [17]?
A: Its IC50 is 20 nM.

Q: And the inhibition [18]?
A: The inhibition was “Active”.

Q: What about the inhibition [19] of the same molecule?
A: Its inhibition is “inactive”.

Q: What about the inhibition [20] of the same molecule?
A: Its inhibition is “Dose-dependent effect”.

Q: And the inhibition [1]?
A: The inhibition was “Active”.

Q: For `CONC(=O)[C@@H]1[C@H](O)[C@]2(O)c3c(OC)cc(OC)cc3O[C@]2(c2ccc(OC)cc2)[C@H]1c1ccccc1`, which inhibition [1] is on record?
A: The inhibition was “inactive”.

Q: For `COc1ccc(C23Oc4cc(OC)cc(OC)c4C2(O)C(O)C(C(=O)NOCCOCCOCCNC(C)=O)C3c2ccccc2)cc1` (racemic), which inhibition [21] is on record?
A: Its inhibition is “Active”.

Q: What about the inhibition [1] of the same molecule?
A: Its inhibition is “Active”.

Q: What does the source list for `COC(=O)[C@H]1[C@@H](O)[C@@]2(O)c3c(OC)cc(O[C@@H]4O[C@@H]([C@H](O)CO)CO[C@H]4OC)cc3O[C@@]2(c2ccc(OC)cc2)[C@@H]1c1ccccc1`?
A: Activity (lymphoma): Active; inhibition (BJAB): Active; inhibition [16]: Active; inhibition [17]: Active; inhibition [18]: Active; inhibition [19]: inactive; inhibition [20]: Dose-dependent effect

Q: For `COc1ccc(C23Oc4cc(OC)cc(OC)c4C2(O)C(O)C(C(=O)NOCC2CC2)C3c2ccccc2)cc1` (racemic), which inhibition [1] is on record?
A: The inhibition was “Active”.

Q: Which inhibition [1] does the source give for `COc1ccc([C@@]23Oc4cc(OC)cc(OC)c4[C@]2(O)[C@H](O)[C@H](C(=O)c2ccc(CO)o2)[C@H]3c2ccccc2)cc1` here?
A: The inhibition was “Active”.

Q: Which inhibition [21] does the source give for `COc1ccc(C23Oc4cc(OC)cc(OC)c4C2(O)C(O)C(C(=O)NOCCO)C3c2ccccc2)cc1` (racemic) here?
A: The inhibition was “Active”.

Q: And the inhibition [1]?
A: The inhibition was “Active”.
